Assays:
MS2 coat protein [1] = test: apparent Kd, MS2 coat protein; higher = weaker binding; RNA-MaP array
Outline: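 Apparent Kd was taken as the median of binding curves fitted cluster by cluster. The designed RNAs were made by transcription of sequenced DNA templates on an Illumina sequencing chip and exposed to fluorescently labeled MS2 coat protein (1.5 nM to 3 μM) at room temperature, with or without input ligand, for 0.8–1.5 h at the lowest and 10–20 min at the highest concentrations. Any design measured on fewer than 10 clusters was left out.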

MS2 coat protein [2] = test: apparent Kd, MS2 coat protein; higher = weaker binding; RNA-MaP array; FMN 200 µM where present
Outline: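 Designs were transcribed by stalled E. coli RNA polymerase on Illumina sequencing-chip clusters. They were titrated with SNAP-549-labelled MS2 coat protein from 0.7 or 1.5 nM, doubling to 3 µM, in 100 mM Tris-HCl pH 7.5, 80 mM KCl, 4 mM MgCl2, BSA, DTT, yeast tRNA and Tween-20, without and then with constant ligand. The apparent Kd is the median of filtered per-cluster fits after normalisation of green signal to red-channel RNA signal and control-cluster median Fmax.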

[3] = designed as: OFF switch for flavin mononucleotide, no ligand
[4] = ligand present: flavin mononucleotide, designed as: OFF switch for flavin mononucleotide
[5] = designed as: ON switch for tryptophan, no ligand
[6] = ligand present: tryptophan, designed as: ON switch for tryptophan
[7] = designed as: ON switch for flavin mononucleotide, no ligand
[8] = ligand present: flavin mononucleotide, designed as: ON switch for flavin mononucleotide

## AAAGGCGUAGGAUAUACAUGAGGAUCACCCAUGUAUCACAAUAACGAGGAAUGAAAGUGUAGAAGGACGAUAAC
MS2 coat protein [1]; [3]
  apparent Kd: 7.48 nM
MS2 coat protein [1]; [4]
  apparent Kd: 6.8 nM

## AAAUACAUGAGGAUCACCCAUGUCAAUAAUCGAGGACCGGUACGGCCGCCACUCGAUCGGCCAAGAAAAUGAAAGAUGAUCUCUA
MS2 coat protein [1]; [5]
  apparent Kd: 26.9 nM
MS2 coat protein [1]; [6]
  apparent Kd: 30.7 nM

## AAAUUCGGGAUCUAGGAUAUGUGCGUUUACACAUGAGGAUCACCCAUGUCUCACAGCCGUUUACCACAGAAGGAGAAACGACCUUA
MS2 coat protein [1]; [7]
  apparent Kd: 31.1 nM
MS2 coat protein [1]; [8]
  apparent Kd: 23.9 nM

## AACCACGAGUCGGCCGCCACUUGCAACUAGUUUCAGAAGCAGAAACAUGAGGAUCACCCAUGUCGAAGGACCGGGACUUUACAGG
MS2 coat protein [1]; [5]
  apparent Kd: 23.2 nM
MS2 coat protein [1]; [6]
  apparent Kd: 18.7 nM

## AAGACGAAGAAGAAGGGCAUACAUGAGGAUCACCCAUGUGAAAAUGUGCUGAAAGAACAUAAAUUGCAGGAUAUUCACACAAGU
MS2 coat protein [1]; [7]
  apparent Kd: 11.2 nM
MS2 coat protein [1]; [8]
  apparent Kd: 6.42 nM

## AAGCGACGUGACGCCUACAUGAGGAUCACCCAUGUAUGAAACAGAAGGUCCCGGAACCUUUACCGGAAGGAUAUGUAUCGUGCU
MS2 coat protein [1]; [3]
  apparent Kd: 9.18 nM
MS2 coat protein [1]; [4]
  apparent Kd: 7.78 nM

## AAGCUCUCAGGAUAUACAUGAGGAUCACCCAUGUGGUCGUAUUUAAAGUGGAGCAGCAGUAGAAGGGAGGCGAC
MS2 coat protein [1]; [3]
  apparent Kd: 24.5 nM
MS2 coat protein [1]; [4]
  apparent Kd: 20.4 nM

## AAGGACAUGAGGAUCACCCAUGUAGAGGAGCGAGGACCGGUACGGCCGCCACUCGGUGACAUUCGAUAAUGCCGAAUAAGACAUC
MS2 coat protein [1]; [5]
  apparent Kd: 23.6 nM
MS2 coat protein [1]; [6]
  apparent Kd: 22.6 nM

## AAUAAGAGCUCGGAUACCAGCGAAAACAGGCACAUGAGGAUCACCCAUGUUAACGCACUGCGCCCUUGGCAGCCGCACGUGUGUC
MS2 coat protein [1]; designed as: ON switch for theophylline, no ligand
  apparent Kd: 25.1 nM
MS2 coat protein [1]; ligand present: theophylline, designed as: ON switch for theophylline
  apparent Kd: 12 nM

## AAUACAAAACAUGAGGAUCACCCAUGUCCCGAGACUAAACUAAGAAGGUGACCAACCAAAAGGGUCAAGGAUAUUAGGAUCUAU
MS2 coat protein [1]; [7]
  apparent Kd: 28.9 nM
MS2 coat protein [1]; [8]
  apparent Kd: 13.4 nM

## AAUGACAUGAGGAUCACCCAUGUCCAUCUAAGCUCGGGUCUGCAGGAUAUUCCCGUGGGAUUAGGGAAGAAGGGCAGUGAUUGU
MS2 coat protein [1]; [7]
  apparent Kd: 14 nM
MS2 coat protein [1]; [8]
  apparent Kd: 7.02 nM

## AAUGCGAGACUAGGAUAUUGCAUUCAACUCGUGCAAGAAGGAGUCGUUUCAUACAUGAGGAUCACCCAUGUCCAUAUUUCUCAA
MS2 coat protein [1]; [7]
  apparent Kd: 14.5 nM
MS2 coat protein [1]; [8]
  apparent Kd: 7.44 nM

## AAUGGGUGAGAUCGUUUCAACAUGAGGAUCACCCAUGUUGACAGAAGGAGGUCUAAAUAGCUACCCUAGGAUAUGUCCAUGCGA
MS2 coat protein [1]; [3]
  apparent Kd: 19.9 nM
MS2 coat protein [1]; [4]
  apparent Kd: 31.9 nM

## ACAUCUUGUACGGCCGCCACUAACAGAUUCAGCGUCGGAGCCAACUACAUGAGGAUCACCCAUGUUAGGACCGGGUACUGUCCAC
MS2 coat protein [1]; designed as: OFF switch for tryptophan, no ligand
  apparent Kd: 17.7 nM
MS2 coat protein [1]; ligand present: tryptophan, designed as: OFF switch for tryptophan
  apparent Kd: 34.9 nM

## ACAUGAGGAUCACCCAUGUAAAUGAUAUGUCACCAUGAUGUUAGAAGGAAAGCGGAAAGUCAAUUUUAGGAUAUAAUGUAUUGA
MS2 coat protein [1]; [7]
  apparent Kd: 11.9 nM
MS2 coat protein [1]; [8]
  apparent Kd: 8.51 nM

## ACAUGAGGAUCACCCAUGUCUCGGGUGCCGGUUUUUACCUAGAGAAGGUGCGCAACGCUGUCACGCAAGGAUAUCUCACGAACA
MS2 coat protein [1]; [3]
  apparent Kd: 231 nM
MS2 coat protein [1]; [4]
  apparent Kd: 184 nM

## ACCCAGACAUGAGGAUCACCCAUGUAAAUAGAGUACAUCAGGAGAAGGUUCAAAGGGCCUACCCGAAAGGAUAUCCUCGGCGUA
MS2 coat protein [1]; [7]
  apparent Kd: 30.8 nM
MS2 coat protein [1]; [8]
  apparent Kd: 25.7 nM

## ACUAGCAUAGGAUAUCACCACAGGUACAUGAGGAUCACCCAUGUGAGACUAGCUAGCUGCUGAGAAGGAUGAAAGG
MS2 coat protein [1]; [3]
  apparent Kd: 27.9 nM
MS2 coat protein [1]; [4]
  apparent Kd: 23.6 nM

## AGAAGCUAAUCCGGCUCAUACAUGAGGAUCACCCAUGUUUUCAGAAGGGAGUCCGUCGCACCGACUCAGGAUAUGAUUCAAGAA
MS2 coat protein [1]; [7]
  apparent Kd: 15.6 nM
MS2 coat protein [1]; [8]
  apparent Kd: 21.8 nM

## UUUAUUUUUAGAGGAUAUAUUGUGUGUGAGAGAAUAGAAGGCUAAACAUGAGACACACACAUGAGGAUCACCCAUGUUAUGUUU
MS2 coat protein [2]; [7]
  apparent Kd: 62.6 nM
MS2 coat protein [2]; [8]
  apparent Kd: 52 nM

## UUUCAACAUGAGGAUCACCCAUGUGAGGAUAUGAUGCAGCAGUGGUCUACGCUGUGCAUCAGAAGGCACAUGUG
MS2 coat protein [2]; [3]
  apparent Kd: 200 nM
MS2 coat protein [2]; [4]
  apparent Kd: 21.8 nM

## UUUCCAUAGAUAGGAUAUCAGUUUACAUGAGGAUCACCCAUGUUCUCUUUGGUUAUAAUUAUAUCUGAGAAGGAUCUUGAUGAA
MS2 coat protein [2]; [7]
  apparent Kd: 29.6 nM
MS2 coat protein [2]; [8]
  apparent Kd: 26.3 nM

## UUUCUCUGGGCGUCUUCUUACAUGAGGAUCACCCAUGUUUCAUAGGAUAUGCUAUAGUGUUACAUGCAGAAGGAUGUUUGUUUU
MS2 coat protein [2]; [3]
  apparent Kd: 234 nM
MS2 coat protein [2]; [4]
  apparent Kd: 474 nM

## UUUCUCUGUGUGAGGAUAUACUUGUUUGGGUUUUUGUAGAAGGCACAUGAGGAUCACCCAUGUAUUUUGUCGUG
MS2 coat protein [2]; [3]
  apparent Kd: 34.4 nM
MS2 coat protein [2]; [4]
  apparent Kd: 55.6 nM

## UUUGCAACAUGAGGAUCACCCAUGUAGGAUAUCGCUAUUGUAAUCAUGAAACAUGAUUACAAUAGCGAGAAGGACAUAUGCAAA
MS2 coat protein [2]; [3]
  apparent Kd: 7.54 nM
MS2 coat protein [2]; [4]
  apparent Kd: 10.4 nM

## UUUGGGCCCUCAUCCCUCGACACAUGAGGAUCACCCAUGUGCAGAAGGUGGAGACCCGAGGUCGCCAAGGAUAUGCAAUGGGAC
MS2 coat protein [2]; [3]
  apparent Kd: 15.8 nM
MS2 coat protein [2]; [4]
  apparent Kd: 10.2 nM

## UUUGUACAUGAGGAUCACCCAUGUUAGGAUAUCUCGCCGUCGGCUUGCCGACGGUAUUAGAGAAGGGACAAGGG
MS2 coat protein [2]; [3]
  apparent Kd: 136 nM
MS2 coat protein [2]; [4]
  apparent Kd: 108 nM

## UUUGUCUGUGUGAGGAUAUACUUUUUUUGGUUUUUGUAGAAGGCACAUGAGGAUCACCCAUGUAUUUUGUUGUG
MS2 coat protein [2]; [3]
  apparent Kd: 37.7 nM
MS2 coat protein [2]; [4]
  apparent Kd: 50.2 nM

## UUUGUUGUUGUGAGGAUAUCGUUGUUAUUUUGAAACGAGAAGGCACAUGAGGAUCACCCAUGUUUGUUGUUGGU
MS2 coat protein [2]; [3]
  apparent Kd: 52.1 nM
MS2 coat protein [2]; [4]
  apparent Kd: 195 nM

## UUUUAACAGUCAGGAUAUGUAACGCACAACGGCGCAGAAGGGACAUGAGGAUCACCCAUGUUAUGGUUCUGGUACUAUGACGUU
MS2 coat protein [2]; [3]
  apparent Kd: 18.8 nM
MS2 coat protein [2]; [4]
  apparent Kd: 23.1 nM

## UUUUAACAUGAGGAUCACCCAUGUGAGGAUAUCGAAAUUUAUAUUAAUAUUAAUUAUUCGAGAAGGCACAUUUU
MS2 coat protein [2]; [3]
  apparent Kd: 119 nM
MS2 coat protein [2]; [4]
  apparent Kd: 126 nM

## UUUUAACAUGAGGAUCACCCAUGUGAGGAUAUCGAAAUUUAUAUUAAUAUUAUUUAUUCGAGAAGGCACAUUUU
MS2 coat protein [2]; [3]
  apparent Kd: 120 nM
MS2 coat protein [2]; [4]
  apparent Kd: 145 nM

## UUUUAACAUGAGGAUCACCCAUGUGAGGAUAUCGAAAUUUAUAUUAAUAUUUAUAAAUCGAGAAGGCACAUUUU
MS2 coat protein [2]; [3]
  apparent Kd: 135 nM
MS2 coat protein [2]; [4]
  apparent Kd: 124 nM

## UUUUAACAUGAGGAUCACCCAUGUGAGGAUAUCGAAAUUUAUAUUAAUAUUUAUUUUACGAGAAGGCACAUUUU
MS2 coat protein [2]; [3]
  apparent Kd: 98 nM
MS2 coat protein [2]; [4]
  apparent Kd: 102 nM

## UUUUAACAUGAGGAUCACCCAUGUGAGGAUAUCGAAAUUUAUAUUUAUAUUAAUUUUUCGAGAAGGCACAUUUU
MS2 coat protein [2]; [3]
  apparent Kd: 169 nM
MS2 coat protein [2]; [4]
  apparent Kd: 157 nM

## UUUUAACAUGAGGAUCACCCAUGUGAGGAUAUCGAAAUUUAUAUUUAUAUUUAUAAUUCGAGAAGGCACAUUUU
MS2 coat protein [2]; [3]
  apparent Kd: 179 nM
MS2 coat protein [2]; [4]
  apparent Kd: 141 nM

## UUUUAACAUGAGGAUCACCCAUGUGAGGAUAUCGAAAUUUAUAUUUAUAUUUAUAUUACGAGAAGGCACAUUUU
MS2 coat protein [2]; [3]
  apparent Kd: 84.9 nM
MS2 coat protein [2]; [4]
  apparent Kd: 102 nM

## UUUUAACAUGAGGAUCACCCAUGUGAGGAUAUCGAUAUUUAUAUUAAUAUUAAUAAAACGAGAAGGCACAUUUU
MS2 coat protein [2]; [3]
  apparent Kd: 71 nM
MS2 coat protein [2]; [4]
  apparent Kd: 87.2 nM

## UUUUAACAUGAGGAUCACCCAUGUGAGGAUAUCGUUAUUUUUAUUAAUAUUAAUAAAACGAGAAGGCACAUUUU
MS2 coat protein [2]; [3]
  apparent Kd: 104 nM
MS2 coat protein [2]; [4]
  apparent Kd: 114 nM

## UUUUAUUAGUAAGGAUAUACUAGCGAUUAGCUUGUAGAAGGUACAGUCUUAUGUAUAGCAUGUUAACAUGAGGAUCACCCAUGU
MS2 coat protein [2]; [7]
  apparent Kd: 20.9 nM
MS2 coat protein [2]; [8]
  apparent Kd: 14 nM

## UUUUCCAGGCAGAAGGGUCCUCACAUGAGGAUCACCCAUGUAAACGUGGAUAGGAUAUGCCACUGGGCUCGAUAAGAGUGGUUC
MS2 coat protein [2]; [7]
  apparent Kd: 640 nM
MS2 coat protein [2]; [8]
  apparent Kd: 128 nM

## UUUUUUGUAGUGAGGAUAUCGUUGAGGAUGUGGAUCGAGAAGGCACAUGAGGAUCACCCAUGUUAGAUGUGGUU
MS2 coat protein [2]; [3]
  apparent Kd: 262 nM
MS2 coat protein [2]; [4]
  apparent Kd: 295 nM

Source: the EternaBench riboswitch data
